Measured values: ChEMBL document CHEMBL2203081 (Bioorg Med Chem Lett, 2012)

Tests used:
[1] = target: Serine/threonine-protein kinase WNK3 (Homo sapiens) (UniProt Q9BYP7); assay: Inhibition of WNK3 assessed as residual activity at 10 uM relative to control
[2] = target: Cyclin-dependent kinase 11A (Homo sapiens) (UniProt Q9UQ88); assay: Inhibition of CDC2L2 assessed as residual activity at 10 uM relative to control
[3] = target: T1, Serine/threonine-protein kinase D1 (Homo sapiens) (UniProt Q15139); assay: Inhibition of PKD1 assessed as residual activity at 1 uM
T1 sequence (whole entry): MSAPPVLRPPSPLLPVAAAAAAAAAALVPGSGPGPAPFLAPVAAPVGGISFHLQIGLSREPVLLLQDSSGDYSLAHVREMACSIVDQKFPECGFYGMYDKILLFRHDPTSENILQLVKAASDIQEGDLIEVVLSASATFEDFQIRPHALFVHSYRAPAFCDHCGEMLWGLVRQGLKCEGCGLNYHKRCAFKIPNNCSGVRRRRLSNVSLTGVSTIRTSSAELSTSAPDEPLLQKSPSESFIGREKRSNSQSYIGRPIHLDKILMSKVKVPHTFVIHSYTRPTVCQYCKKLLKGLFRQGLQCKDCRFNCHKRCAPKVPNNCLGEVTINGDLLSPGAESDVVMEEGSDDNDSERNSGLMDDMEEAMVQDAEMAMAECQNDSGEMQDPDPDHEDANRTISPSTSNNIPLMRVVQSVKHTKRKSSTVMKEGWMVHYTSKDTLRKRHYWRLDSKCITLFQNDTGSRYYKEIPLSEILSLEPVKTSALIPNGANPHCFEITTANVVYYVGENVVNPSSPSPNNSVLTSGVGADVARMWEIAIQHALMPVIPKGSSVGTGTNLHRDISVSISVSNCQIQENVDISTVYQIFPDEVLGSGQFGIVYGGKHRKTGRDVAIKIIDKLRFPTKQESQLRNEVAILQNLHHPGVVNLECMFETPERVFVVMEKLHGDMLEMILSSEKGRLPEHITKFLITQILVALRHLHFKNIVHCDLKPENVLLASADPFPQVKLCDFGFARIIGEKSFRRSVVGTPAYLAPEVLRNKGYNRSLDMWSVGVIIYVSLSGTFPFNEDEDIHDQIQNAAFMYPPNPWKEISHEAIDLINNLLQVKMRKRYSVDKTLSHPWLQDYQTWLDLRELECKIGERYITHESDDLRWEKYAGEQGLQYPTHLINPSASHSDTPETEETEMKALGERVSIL

[4] = target: Mitogen-activated protein kinase kinase kinase 9 (Homo sapiens) (UniProt P80192); assay: Inhibition of MLK1 assessed as residual activity at 1 uM
[5] = target: Tyrosine-protein kinase Lyn (Homo sapiens) (UniProt P07948); assay: Inhibition of LYN assessed as residual activity at 10 uM relative to control
[6] = target: Tyrosine-protein kinase BTK (Homo sapiens) (UniProt Q06187); assay: Inhibition of BTK assessed as residual activity at 10 uM relative to control
[7] = target: Ribosomal protein S6 kinase alpha-6 (Homo sapiens) (UniProt Q9UK32); assay: Inhibition of RSK4 N-terminal domain 1 assessed as residual activity at 10 uM relative to control
[8] = test system: Receptor-type tyrosine-protein kinase FLT3 (Homo sapiens), P36888 [D835Y]; assay: Inhibition of FLT3 D835Y mutant assessed as residual activity at 10 uM relative to control
[9] = target: Tyrosine-protein kinase CSK (Homo sapiens) (UniProt P41240); assay: Inhibition of CSK assessed as residual activity at 10 uM
Outline: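 Standard radioactivity-based enzymatic kinase assays on a 131-kinase panel run by the Dundee profiling service; residual kinase activity recorded.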

[10] = target: T2, Ephrin type-B receptor 3 (Homo sapiens) (UniProt P54753); assay: Inhibition of EPHB3 assessed as residual activity at 10 uM relative to control
T2 sequence (whole entry): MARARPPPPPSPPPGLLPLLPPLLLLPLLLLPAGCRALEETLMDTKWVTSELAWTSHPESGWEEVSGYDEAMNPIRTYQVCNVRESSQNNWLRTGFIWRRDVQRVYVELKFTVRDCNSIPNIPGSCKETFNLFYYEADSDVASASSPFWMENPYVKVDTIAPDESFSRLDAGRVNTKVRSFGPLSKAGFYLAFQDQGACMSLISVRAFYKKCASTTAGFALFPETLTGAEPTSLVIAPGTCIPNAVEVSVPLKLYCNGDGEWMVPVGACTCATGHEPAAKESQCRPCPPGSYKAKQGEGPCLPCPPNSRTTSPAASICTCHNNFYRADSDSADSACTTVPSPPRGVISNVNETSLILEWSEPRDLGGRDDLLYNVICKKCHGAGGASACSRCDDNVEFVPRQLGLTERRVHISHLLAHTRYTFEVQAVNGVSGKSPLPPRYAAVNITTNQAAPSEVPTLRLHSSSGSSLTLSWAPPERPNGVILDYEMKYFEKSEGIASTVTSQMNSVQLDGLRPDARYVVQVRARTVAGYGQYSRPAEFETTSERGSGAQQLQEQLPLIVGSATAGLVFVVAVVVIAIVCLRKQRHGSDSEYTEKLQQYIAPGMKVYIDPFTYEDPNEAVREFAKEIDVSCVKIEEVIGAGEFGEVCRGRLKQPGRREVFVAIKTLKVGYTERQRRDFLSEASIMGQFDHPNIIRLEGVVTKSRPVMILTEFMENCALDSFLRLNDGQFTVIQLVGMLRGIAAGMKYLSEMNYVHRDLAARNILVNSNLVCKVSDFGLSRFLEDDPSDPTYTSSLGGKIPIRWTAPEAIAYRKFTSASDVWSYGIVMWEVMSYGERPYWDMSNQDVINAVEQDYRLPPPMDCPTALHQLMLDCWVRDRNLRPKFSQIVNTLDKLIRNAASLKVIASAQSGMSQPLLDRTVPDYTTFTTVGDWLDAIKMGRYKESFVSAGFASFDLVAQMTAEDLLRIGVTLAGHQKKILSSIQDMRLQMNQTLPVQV
Outline: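 Competition kinase-binding assay (KINOMEscan) across a non-redundant panel of 329 kinases beyond the radiometric panel; residual binding expressed relative to control.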

[11] = target: Serine/threonine-protein kinase WNK1 (Homo sapiens) (UniProt Q9H4A3); assay: Inhibition of WNK1 assessed as residual activity at 1 uM
[12] = target: Myosin light chain kinase, smooth muscle (Homo sapiens) (UniProt Q15746); assay: Inhibition of SmMLCK assessed as residual activity at 1 uM
[13] = target: Phosphorylase b kinase gamma catalytic chain, skeletal muscle/heart isoform (Homo sapiens) (UniProt Q16816); assay: Inhibition of PHKG1 assessed as residual activity at 10 uM relative to control
[14] = target: Myosin light chain kinase family member 4 (Homo sapiens) (UniProt Q86YV6); assay: Inhibition of MYLK4 assessed as residual activity at 10 uM relative to control
[15] = target: Serine/threonine-protein kinase MRCK alpha (Homo sapiens) (UniProt Q5VT25); assay: Inhibition of MRCKA assessed as residual activity at 10 uM relative to control
[16] = Inhibition of AMPK assessed as residual activity at 10 uM

Ribosomal protein S6 kinase alpha-6 (Homo sapiens), sequence (Q9UK32 whole entry, the tested form may be a part): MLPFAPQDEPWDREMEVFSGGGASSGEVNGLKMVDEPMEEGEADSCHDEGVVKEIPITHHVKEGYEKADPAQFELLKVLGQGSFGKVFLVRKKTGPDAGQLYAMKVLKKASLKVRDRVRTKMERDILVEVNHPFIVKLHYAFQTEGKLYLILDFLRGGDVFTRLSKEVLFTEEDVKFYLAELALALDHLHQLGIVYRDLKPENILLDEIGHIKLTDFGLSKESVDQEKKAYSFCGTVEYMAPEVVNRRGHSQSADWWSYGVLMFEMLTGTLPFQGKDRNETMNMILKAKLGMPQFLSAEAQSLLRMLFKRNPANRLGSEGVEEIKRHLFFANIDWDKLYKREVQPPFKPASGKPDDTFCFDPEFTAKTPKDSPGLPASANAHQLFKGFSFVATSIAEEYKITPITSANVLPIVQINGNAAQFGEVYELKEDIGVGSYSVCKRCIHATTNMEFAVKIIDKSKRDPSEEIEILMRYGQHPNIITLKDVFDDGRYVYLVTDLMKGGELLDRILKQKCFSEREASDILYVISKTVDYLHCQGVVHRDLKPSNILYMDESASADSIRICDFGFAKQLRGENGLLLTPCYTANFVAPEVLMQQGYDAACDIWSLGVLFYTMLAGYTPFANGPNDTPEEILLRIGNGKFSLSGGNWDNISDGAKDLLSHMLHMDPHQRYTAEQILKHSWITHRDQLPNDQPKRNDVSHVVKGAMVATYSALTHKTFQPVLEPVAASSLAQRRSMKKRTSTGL
Myosin light chain kinase family member 4 (Homo sapiens), sequence (Q86YV6 whole entry): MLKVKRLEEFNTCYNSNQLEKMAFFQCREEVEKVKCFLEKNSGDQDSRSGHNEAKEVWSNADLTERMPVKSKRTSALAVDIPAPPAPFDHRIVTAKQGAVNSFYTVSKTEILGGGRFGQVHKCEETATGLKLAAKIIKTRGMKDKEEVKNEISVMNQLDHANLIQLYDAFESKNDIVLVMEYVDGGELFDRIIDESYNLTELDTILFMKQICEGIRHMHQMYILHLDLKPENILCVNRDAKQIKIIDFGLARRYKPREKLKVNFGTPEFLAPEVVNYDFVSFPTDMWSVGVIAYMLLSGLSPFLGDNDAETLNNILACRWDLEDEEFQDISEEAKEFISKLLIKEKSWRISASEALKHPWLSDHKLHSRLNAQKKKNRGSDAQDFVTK
Serine/threonine-protein kinase MRCK alpha (Homo sapiens), sequence (Q5VT25 whole entry): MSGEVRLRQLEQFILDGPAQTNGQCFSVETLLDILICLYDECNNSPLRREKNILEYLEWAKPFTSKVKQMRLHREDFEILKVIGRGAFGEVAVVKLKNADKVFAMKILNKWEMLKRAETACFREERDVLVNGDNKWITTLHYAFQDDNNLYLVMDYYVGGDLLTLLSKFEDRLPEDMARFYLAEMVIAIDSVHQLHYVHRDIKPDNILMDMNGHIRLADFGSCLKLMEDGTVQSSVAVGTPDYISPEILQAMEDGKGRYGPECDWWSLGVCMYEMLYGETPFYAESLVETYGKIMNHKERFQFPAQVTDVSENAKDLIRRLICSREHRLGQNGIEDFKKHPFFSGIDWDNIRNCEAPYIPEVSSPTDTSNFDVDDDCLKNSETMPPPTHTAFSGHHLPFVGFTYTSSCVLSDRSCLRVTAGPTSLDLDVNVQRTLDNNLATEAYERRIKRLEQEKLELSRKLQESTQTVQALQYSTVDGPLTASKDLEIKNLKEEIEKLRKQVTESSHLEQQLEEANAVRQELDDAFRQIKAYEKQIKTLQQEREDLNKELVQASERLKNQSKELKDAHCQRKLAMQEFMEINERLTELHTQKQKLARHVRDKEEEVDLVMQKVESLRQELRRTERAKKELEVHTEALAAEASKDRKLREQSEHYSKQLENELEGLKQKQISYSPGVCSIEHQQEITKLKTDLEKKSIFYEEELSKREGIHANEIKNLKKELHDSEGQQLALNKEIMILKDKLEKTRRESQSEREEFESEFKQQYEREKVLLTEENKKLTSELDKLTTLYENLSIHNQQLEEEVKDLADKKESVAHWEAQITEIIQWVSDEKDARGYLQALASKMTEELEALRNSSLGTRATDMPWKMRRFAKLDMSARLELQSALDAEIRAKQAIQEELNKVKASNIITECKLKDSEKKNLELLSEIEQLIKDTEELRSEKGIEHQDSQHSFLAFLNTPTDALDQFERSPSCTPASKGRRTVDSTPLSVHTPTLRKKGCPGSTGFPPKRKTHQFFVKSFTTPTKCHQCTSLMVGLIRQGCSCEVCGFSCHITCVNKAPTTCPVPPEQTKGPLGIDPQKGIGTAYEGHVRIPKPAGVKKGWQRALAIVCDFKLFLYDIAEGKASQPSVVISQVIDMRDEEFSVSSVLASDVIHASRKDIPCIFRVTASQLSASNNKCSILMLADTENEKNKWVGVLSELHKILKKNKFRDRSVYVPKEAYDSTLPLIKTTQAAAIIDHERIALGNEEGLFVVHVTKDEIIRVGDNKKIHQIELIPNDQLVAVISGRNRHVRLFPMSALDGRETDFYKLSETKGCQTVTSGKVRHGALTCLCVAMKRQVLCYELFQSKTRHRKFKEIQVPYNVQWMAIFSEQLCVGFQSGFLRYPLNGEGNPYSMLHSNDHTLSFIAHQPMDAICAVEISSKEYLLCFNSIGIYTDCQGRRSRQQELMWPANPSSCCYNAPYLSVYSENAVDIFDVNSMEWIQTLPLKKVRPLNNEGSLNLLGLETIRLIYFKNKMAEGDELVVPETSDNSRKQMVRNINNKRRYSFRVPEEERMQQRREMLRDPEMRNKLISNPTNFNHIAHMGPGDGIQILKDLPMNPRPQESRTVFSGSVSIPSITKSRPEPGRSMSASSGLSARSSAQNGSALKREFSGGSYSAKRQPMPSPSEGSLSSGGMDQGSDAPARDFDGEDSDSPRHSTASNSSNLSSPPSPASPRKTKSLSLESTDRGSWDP
Serine/threonine-protein kinase WNK3 (Homo sapiens), sequence (Q9BYP7 whole entry): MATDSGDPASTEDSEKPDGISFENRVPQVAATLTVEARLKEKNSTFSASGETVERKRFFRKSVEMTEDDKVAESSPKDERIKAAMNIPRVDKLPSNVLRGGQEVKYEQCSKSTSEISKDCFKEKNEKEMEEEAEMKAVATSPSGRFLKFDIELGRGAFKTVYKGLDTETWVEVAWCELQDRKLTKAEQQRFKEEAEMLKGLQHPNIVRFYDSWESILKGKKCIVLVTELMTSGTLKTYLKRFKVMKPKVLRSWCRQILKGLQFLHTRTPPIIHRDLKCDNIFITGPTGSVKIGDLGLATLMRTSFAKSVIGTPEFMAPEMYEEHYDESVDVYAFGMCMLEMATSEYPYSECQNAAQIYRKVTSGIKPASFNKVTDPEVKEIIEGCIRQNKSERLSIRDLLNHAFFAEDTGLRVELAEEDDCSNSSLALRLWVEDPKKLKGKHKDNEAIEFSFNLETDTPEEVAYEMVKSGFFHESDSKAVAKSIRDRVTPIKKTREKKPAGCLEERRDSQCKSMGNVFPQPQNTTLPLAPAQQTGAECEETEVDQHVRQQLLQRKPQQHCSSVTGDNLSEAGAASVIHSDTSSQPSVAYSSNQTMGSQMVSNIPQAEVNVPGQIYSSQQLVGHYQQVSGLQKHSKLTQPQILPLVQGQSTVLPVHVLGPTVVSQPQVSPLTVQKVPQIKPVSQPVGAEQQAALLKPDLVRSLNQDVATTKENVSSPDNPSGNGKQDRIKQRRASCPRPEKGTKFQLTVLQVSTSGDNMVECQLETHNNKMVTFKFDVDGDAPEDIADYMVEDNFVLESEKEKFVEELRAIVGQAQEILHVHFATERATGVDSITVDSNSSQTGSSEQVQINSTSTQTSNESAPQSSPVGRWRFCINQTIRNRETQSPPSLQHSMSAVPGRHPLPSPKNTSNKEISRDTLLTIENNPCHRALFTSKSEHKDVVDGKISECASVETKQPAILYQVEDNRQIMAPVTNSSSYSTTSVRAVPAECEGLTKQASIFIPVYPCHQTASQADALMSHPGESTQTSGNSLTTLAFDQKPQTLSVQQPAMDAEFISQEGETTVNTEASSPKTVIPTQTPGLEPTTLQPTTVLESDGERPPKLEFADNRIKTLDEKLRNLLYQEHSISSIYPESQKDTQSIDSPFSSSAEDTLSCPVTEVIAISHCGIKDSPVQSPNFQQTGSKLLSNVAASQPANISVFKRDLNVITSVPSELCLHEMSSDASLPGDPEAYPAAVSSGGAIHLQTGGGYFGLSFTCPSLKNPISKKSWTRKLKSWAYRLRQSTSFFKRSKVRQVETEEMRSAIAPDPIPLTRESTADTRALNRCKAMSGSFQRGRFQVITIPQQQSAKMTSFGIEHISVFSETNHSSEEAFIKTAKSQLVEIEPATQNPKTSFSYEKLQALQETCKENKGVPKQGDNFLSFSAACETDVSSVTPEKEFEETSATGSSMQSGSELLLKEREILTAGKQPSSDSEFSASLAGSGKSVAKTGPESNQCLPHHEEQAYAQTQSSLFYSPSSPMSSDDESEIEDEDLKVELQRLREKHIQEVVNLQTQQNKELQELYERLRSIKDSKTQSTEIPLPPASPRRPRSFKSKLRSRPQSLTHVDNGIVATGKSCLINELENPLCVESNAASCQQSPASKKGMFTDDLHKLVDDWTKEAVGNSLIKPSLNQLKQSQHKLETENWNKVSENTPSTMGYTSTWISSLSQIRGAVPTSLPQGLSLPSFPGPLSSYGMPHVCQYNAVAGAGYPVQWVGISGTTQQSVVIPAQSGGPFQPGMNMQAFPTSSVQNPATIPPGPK
Phosphorylase b kinase gamma catalytic chain, skeletal muscle/heart isoform (Homo sapiens), sequence (Q16816 whole entry, looked up, canonical isoform): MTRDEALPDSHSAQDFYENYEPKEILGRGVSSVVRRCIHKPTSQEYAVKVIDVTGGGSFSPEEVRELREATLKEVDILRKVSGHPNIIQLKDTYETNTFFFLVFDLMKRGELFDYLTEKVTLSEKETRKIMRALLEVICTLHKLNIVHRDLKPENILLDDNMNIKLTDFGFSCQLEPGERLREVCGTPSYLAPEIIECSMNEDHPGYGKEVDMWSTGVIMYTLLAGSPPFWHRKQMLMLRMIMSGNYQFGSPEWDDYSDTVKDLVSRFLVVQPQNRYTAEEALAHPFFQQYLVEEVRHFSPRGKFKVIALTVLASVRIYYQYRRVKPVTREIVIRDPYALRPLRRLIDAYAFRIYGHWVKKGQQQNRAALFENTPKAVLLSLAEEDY

Compound `O=C(Nc1cccnc1)c1cc(-c2ccnc(F)c2)ccc1OCc1ccccc1` has an Activity [1] of 62%, an Activity [2] of 63% and an Activity [3] of 80%. For the same compound, the Activity [4] was 69%, the Activity [5] was 73% and the Activity [6] was 64%. For the same compound, the Activity [7] was 71%, the Activity [8] was 5.8% and the Activity [9] was 114%. The Activity [10] was 67%, the Activity [11] was 104% and the Activity [12] was 32%. It also gave an Activity [13] of 80%, an Activity [14] of 80% and an Activity [15] of 56%. For the same compound, the Activity [16] was 90%.
